The record followed here is ChEMBL document CHEMBL5038594, “Structural Fine-Tuning of Desmuramylpeptide NOD2 Agonists Defines Their In Vivo Adjuvant Activity” (J Med Chem, 2021).

Molecules are shown by their SMILES. Active and inactive are the calls of the source. The calls are words filed in the database; no cut-off is given here.

A short description of data set [1]: Cytotoxicity against HEK-Blue hNOD2 cells assessed as reduction in metabolic activity at 20 uM incubated for 18 hrs by MTS assay. Type of data set: toxicity, cell-based. The settings on record: human, hek-blue hnod2, 18 h. The method, boiled down: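 HEK-Blue NOD2 cells, 40 000 per well, exposed to 20 μM compound or 0.1% DMSO for 18 h at 37 °C, 5% CO2. Metabolic activity measured by MTS (CellTiter 96 AQueous One) reagent. Duplicates, two independent biological replicates.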
Background: Tetrazolium assays rely on reduction of a dye to a coloured formazan, in cell work by metabolically active cells.

Data set [2] addresses T1, Nucleotide-binding oligomerization domain-containing protein 1 (Homo sapiens) (UniProt Q9Y239).
T1 sequence (whole entry): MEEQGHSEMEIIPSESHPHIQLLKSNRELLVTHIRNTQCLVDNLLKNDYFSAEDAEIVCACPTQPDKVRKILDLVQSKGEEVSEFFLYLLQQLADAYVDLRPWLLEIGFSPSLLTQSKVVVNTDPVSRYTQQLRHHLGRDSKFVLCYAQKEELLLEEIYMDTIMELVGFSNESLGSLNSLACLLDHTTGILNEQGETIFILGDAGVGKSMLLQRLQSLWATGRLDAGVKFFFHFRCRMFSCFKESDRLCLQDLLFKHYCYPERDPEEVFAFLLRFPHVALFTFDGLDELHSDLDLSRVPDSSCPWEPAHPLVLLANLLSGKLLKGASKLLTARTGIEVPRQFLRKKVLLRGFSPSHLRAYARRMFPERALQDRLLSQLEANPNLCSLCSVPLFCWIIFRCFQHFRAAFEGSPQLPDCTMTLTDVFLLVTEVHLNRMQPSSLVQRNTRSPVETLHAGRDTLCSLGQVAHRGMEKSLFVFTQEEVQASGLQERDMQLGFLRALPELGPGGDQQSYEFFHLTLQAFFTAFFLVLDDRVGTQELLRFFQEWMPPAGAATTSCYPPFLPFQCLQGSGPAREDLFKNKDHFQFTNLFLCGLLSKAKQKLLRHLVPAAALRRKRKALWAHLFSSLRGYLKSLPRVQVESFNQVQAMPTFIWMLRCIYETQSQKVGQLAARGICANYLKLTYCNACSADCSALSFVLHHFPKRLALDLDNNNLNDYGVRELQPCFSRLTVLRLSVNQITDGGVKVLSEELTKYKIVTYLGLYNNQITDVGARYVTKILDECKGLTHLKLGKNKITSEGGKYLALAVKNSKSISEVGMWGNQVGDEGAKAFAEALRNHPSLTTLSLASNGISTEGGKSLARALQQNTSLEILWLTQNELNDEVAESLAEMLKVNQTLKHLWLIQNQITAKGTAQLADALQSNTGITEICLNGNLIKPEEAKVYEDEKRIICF
Put plainly: Agonist activity at NOD1 in HEK-Blue hNOD2 cells assessed as increase in NFkappaB transactivation-mediated SEAP activity measured after 18 hrs by spectrophotometric method. Particulars: HEK-Blue hNOD1, in the assay text read “HEK-Blue hNOD1 cells” for “HEK-Blue hNOD2 cells”. In kind it is cell-based. The method, boiled down:
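Counter-screen in HEK-Blue NOD1 cells (HEK293 stably expressing human NOD1 plus an NF-κB-inducible SEAP reporter), seeded at 2.5 × 10^5 cells/mL in HEK-Blue detection medium. Compounds at 2 μM versus 0.1% DMSO vehicle, 18 h at 37 °C, 5% CO2. SEAP read as absorbance at 630 nm. Duplicates, at least two independent experiments.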

For `CCCCCCCCCCCC(=O)Oc1ccc(/C=C/C(=O)NCC(=O)N[C@H](C(=O)N[C@H](CCC(=O)OC2CCCC2)C(=O)OC2CCCC2)C(C)C)cc1OC`, the Activity result in data set [1] is on record as “Non-Toxic”. Further, the result in data set [2] was inactive.

Consider `CCOC(=O)CC[C@@H](NC(=O)[C@@H](NC(=O)CNC(=O)/C=C/c1ccc(C(C)C)cc1)C(C)C)C(=O)OCC`, for which, in data set [1], the Activity entry is “Non-Toxic”. The outcome in data set [2] was inactive.

Consider `CCOC(=O)CC[C@@H](NC(=O)[C@@H](NC(=O)CNC(=O)/C=C/c1ccc(OC)c(OC)c1)C(C)C)C(=O)OCC`, for which, in data set [1], the Activity entry was “Non-Toxic”. Besides, the result in data set [2] was inactive.

Turning to `COc1cc(/C=C/C(=O)NCC(=O)N[C@H](C(=O)N[C@H](CCC(=O)OC2CCCC2)C(=O)OC2CCCC2)C(C)C)ccc1OC(C)=O`, in data set [1], the Activity result is on record as “Non-Toxic”. In addition, in data set [2], the outcome was inactive.

`CCCCCCCCCCCCCCCCCC(=O)Oc1ccc(/C=C/C(=O)NCC(=O)N[C@H](C(=O)N[C@H](CCC(=O)OC2CCCC2)C(=O)OC2CCCC2)C(C)C)cc1OC`: the Activity result in data set [1] is “Non-Toxic”. The outcome in data set [2] was inactive.

As to `CCOC(=O)CC[C@@H](NC(=O)[C@@H](NC(=O)CNC(=O)C1CC1c1ccc(O)c(OC)c1)C(C)C)C(=O)OCC` (some centres undefined), the Activity result in data set [1] is “Non-Toxic”. Besides, the outcome in data set [2] was inactive.

As to `CCOC(=O)CC[C@@H](NC(=O)[C@H](CO)NC(=O)CNC(=O)/C=C/c1ccc(O)c(OC)c1)C(=O)OCC`, the Activity result in data set [1] is reported as “Non-Toxic”. For the same compound, in data set [2], the outcome was inactive.

Turning to `CCOC(=O)CC[C@@H](NC(=O)[C@@H](NC(=O)CNC(=O)/C=C/c1ccc(N)cc1)C(C)C)C(=O)OCC`, the Activity entry in data set [1] is “Non-Toxic”. Moreover, the outcome in data set [2] was inactive.

Turning to `CCCCCCCCCCCCCCCCCC(=O)NCCCC[C@H](NC(=O)CC[C@@H](NC(=O)[C@@H](NC(=O)CNC(=O)/C=C/c1ccc(O)c(OC)c1)C(C)C)C(=O)OCC)C(=O)OC`, the Activity entry in data set [1] is listed as “Non-Toxic”. In addition, the outcome in data set [2] was inactive.

`CCOC(=O)CC[C@@H](NC(=O)[C@@H](NC(=O)CNC(=O)[C@H]1C[C@@H]1c1ccc(F)c(F)c1)C(C)C)C(=O)OCC`: the Activity result in data set [1] is “Non-Toxic”. Also, the result in data set [2] was inactive.

For the compound `CCCCCCCCCCCCCCCCCCOC(=O)CC[C@@H](NC(=O)[C@@H](NC(=O)CNC(=O)/C=C/c1ccc(O)c(OC)c1)C(C)C)C(=O)OCCCCCCCCCCCCCCCCCC`, the Activity entry in data set [1] was “Non-Toxic”. In addition, in data set [2], the result was inactive.

Turning to `COc1cc(/C=C/C(=O)NCC(=O)N[C@H](C(=O)N[C@H](CCC(=O)OC(C)(C)C)C(=O)OC(C)(C)C)C(C)C)ccc1O`, the Activity entry in data set [1] is “Non-Toxic”. Besides, the result in data set [2] was inactive.

As for `CCCCNC(=O)CC[C@@H](NC(=O)[C@@H](NC(=O)CNC(=O)/C=C/c1ccc(O)c(OC)c1)C(C)C)C(=O)NCCCC`, the Activity result in data set [1] is recorded as “Non-Toxic”. Moreover, the outcome in data set [2] was inactive.

As to `CCOC(=O)CC[C@@H](NC(=O)[C@@H](NC(=O)CNC(=O)/C=C/c1ccc(O)c(OC)c1)[C@@H](C)O)C(=O)OCC`, the Activity entry in data set [1] is listed as “Non-Toxic”. In addition, the result in data set [2] was inactive.

As to `CCCCNC(=O)CC[C@@H](NC(=O)[C@@H](NC(=O)CNC(=O)/C=C/c1ccc(O)c(OC)c1)C(C)C)C(=O)OC(C)(C)C`, the Activity result in data set [1] is reported as “Non-Toxic”. Also, the result in data set [2] was inactive.

Consider `CCOC(=O)CC[C@@H](NC(=O)[C@@H](NC(=O)CNC(=O)C1CC1c1ccc(OC)c(OC)c1)C(C)C)C(=O)OCC` (some centres undefined), for which, in data set [1], the Activity result is on record as “Non-Toxic”. The outcome in data set [2] was inactive.

For `COc1cc(/C=C/C(=O)NCC(=O)N[C@H](C(=O)N[C@H](CCC(=O)OC(C)(C)C)C(=O)N2CCCC2)C(C)C)ccc1O`, the Activity result in data set [1] is recorded as “Non-Toxic”. Also, the result in data set [2] was inactive.

Turning to `CCCCCCCCCCCCCCCCCC(=O)Oc1ccc(/C=C/C(=O)NCC(=O)N[C@@H](COCc2ccccc2)C(=O)N[C@H](CCC(=O)OCC)C(=O)OCC)cc1OC`, in data set [1], the Activity result is “Non-Toxic”. Moreover, the result in data set [2] was inactive.

With `CCOC(=O)CC[C@@H](NC(=O)[C@@H](NC(=O)CNC(=O)[C@@H]1C[C@H]1c1ccc(F)c(F)c1)C(C)C)C(=O)OCC`, the Activity entry in data set [1] is given as “Non-Toxic”. In addition, the result in data set [2] was inactive.

In the case of `CCOC(=O)CC[C@@H](NC(=O)[C@@H](NC(=O)CNC(=O)CCc1ccc(O)c(OC)c1)C(C)C)C(=O)OCC`, the Activity entry in data set [1] is listed as “Non-Toxic”. The outcome in data set [2] was inactive.

Take `COc1cc(/C=C/C(=O)NCC(=O)N[C@H](C(=O)N[C@H](CCC(=O)OC(C)(C)C)C(=O)N(C)OC)C(C)C)ccc1O`: in data set [1], the Activity entry is recorded as “Non-Toxic”. The result in data set [2] was inactive.

Consider `CCOC(=O)[C@@H](CCC(=O)N[C@@H](CCCCN)C(=O)OC)NC(=O)[C@@H](NC(=O)CNC(=O)/C=C/c1ccc(O)c(OC)c1)C(C)C`, for which the Activity entry in data set [1] is given as “Non-Toxic”. Moreover, the result in data set [2] was inactive.

`CCOC(=O)CC[C@@H](NC(=O)[C@@H](NC(=O)CNC(=O)CCCc1ccc(O)c(OC)c1)C(C)C)C(=O)OCC`: the Activity result in data set [1] is reported as “Non-Toxic”. The result in data set [2] was inactive.

As for `CCCCCCCCCCCCCCCCCC(=O)Oc1ccc(/C=C/C(=O)NCC(=O)N[C@@H](CO)C(=O)N[C@H](CCC(=O)OCC)C(=O)OCC)cc1OC`, the Activity result in data set [1] is recorded as “Non-Toxic”. The outcome in data set [2] was inactive.

For the compound `COc1cc(/C=C/C(=O)NCC(=O)N[C@H](C(=O)N[C@H](CCC(=O)N(C)OC)C(=O)OC(C)(C)C)C(C)C)ccc1O`, in data set [1], the Activity result is on record as “Non-Toxic”. For the same compound, in data set [2], the result was inactive.

With `CONC(=O)CC[C@@H](NC(=O)[C@@H](NC(=O)CNC(=O)/C=C/c1ccc(O)c(OC)c1)C(C)C)C(=O)OC(C)(C)C`, the Activity entry in data set [1] is listed as “Non-Toxic”. Further, the result in data set [2] was inactive.

As for `CCOC(=O)CC[C@@H](NC(=O)[C@@H](NC(=O)CNC(=O)C1CC1c1ccc(F)c(F)c1)C(C)C)C(=O)OCC` (some centres undefined), the Activity entry in data set [1] is given as “Non-Toxic”. Further, in data set [2], the result was inactive.

As to `COc1cc(/C=C/C(=O)NCC(=O)N[C@H](C(=O)N[C@H](CCC(=O)N2CCCC2)C(=O)OC(C)(C)C)C(C)C)ccc1O`, the Activity result in data set [1] is on record as “Non-Toxic”. In addition, the outcome in data set [2] was inactive.

Turning to `CCNC(=O)CC[C@@H](NC(=O)[C@@H](NC(=O)CNC(=O)/C=C/c1ccc(O)c(OC)c1)C(C)C)C(=O)NCC`, in data set [1], the Activity entry was “Non-Toxic”. The result in data set [2] was inactive.

Consider `CCOC(=O)CC[C@@H](NC(=O)[C@@H](NC(=O)CNC(=O)/C=C/c1ccc([N+](=O)[O-])cc1)C(C)C)C(=O)OCC`, for which the Activity entry in data set [1] is “Non-Toxic”. For the same compound, in data set [2], the result was inactive.

`CCOC(=O)CC[C@@H](NC(=O)[C@H](COCc1ccccc1)NC(=O)CNC(=O)/C=C/c1ccc(O)c(OC)c1)C(=O)OCC`: in data set [1], the Activity entry is recorded as “Non-Toxic”. Besides, the outcome in data set [2] was inactive.

As for `CCOC(=O)CC[C@@H](NC(=O)[C@@H](NC(=O)CNC(=O)/C=C/c1ccc(O)c(O)c1)C(C)C)C(=O)OCC`, in data set [1], the Activity entry is “Non-Toxic”. Further, in data set [2], the outcome was inactive.
